Laboratory results reported in PMC6489120 (Journal of medicinal chemistry, 2018).
Converted amounts (≈) assume the structure as drawn.

How the values were obtained:
[1] = target: BRD4 BD1 (Homo sapiens, UniProt O60885); assay: fluorescence polarization binding assay, BRD4 BD1; conditions: relative to compound 24
Outline: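 Binding measured by fluorescence polarization against recombinant human BRD4 BD1 (residues 44−168), using the group's previously established FP assay.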

[2] = full pharmacokinetics in mice; type: in vivo; conditions: Balb/c, mouse, plasma, po, 25 mg/kg
Outline: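 Balb/c mice dosed orally at 25 mg/kg (iv arm 5.0 mg/kg), test compound in 20% (v/v) PCP and 70% (v/v) PBS. Blood taken 0, 5, 15, 30 min and 1, 2, 4, 6, 8, 24 h post-dose and centrifuged; plasma held at −80 °C. Plasma levels by LC−MS/MS (C18, formic acid/CH3CN gradient, positive-ion MRM); parameters by noncompartmental analysis.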

[3] = aqueous solubility; type: physicochemical; conditions: aqueous solution
[4] = target: CREBBP (Homo sapiens, UniProt Q92793); assay: DiscoverX BROMOscan; type: binding; conditions: BROMOscan Kd
[5] = target: CECR2 (Homo sapiens, UniProt Q9BXF3); assay: DiscoverX BROMOscan; type: binding; conditions: BROMOscan Kd
[6] = target: T1, EP300 (Homo sapiens, UniProt Q09472); assay: DiscoverX BROMOscan; type: binding; conditions: BROMOscan Kd
T1 sequence (Q09472 1040-1161 limits assumed): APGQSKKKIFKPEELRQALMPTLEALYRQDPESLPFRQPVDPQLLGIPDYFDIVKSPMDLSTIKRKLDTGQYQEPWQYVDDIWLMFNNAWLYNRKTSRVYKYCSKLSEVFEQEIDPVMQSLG

[7] = tested on: 23 other non-BET family bromodomain containing proteins; assay: DiscoverX BROMOscan, other non-BET bromodomains summary; type: binding; conditions: at concentrations of 3–4 µM
[8] = tested on: other 371 kinases; assay: kinase panel by Reaction Biology; type: biochemical; conditions: at 3 µM
[9] = animal weight and signs of toxicity in efficacy studies; type: in vivo; conditions: all the three dose-schedules tested

Chain of CREBBP (Q92793 1081-1197 limits assumed): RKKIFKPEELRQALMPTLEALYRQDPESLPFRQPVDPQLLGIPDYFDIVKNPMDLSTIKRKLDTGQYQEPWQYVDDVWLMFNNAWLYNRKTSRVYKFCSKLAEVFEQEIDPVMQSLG
Chain of CECR2 (Q9BXF3 424-538 limits assumed): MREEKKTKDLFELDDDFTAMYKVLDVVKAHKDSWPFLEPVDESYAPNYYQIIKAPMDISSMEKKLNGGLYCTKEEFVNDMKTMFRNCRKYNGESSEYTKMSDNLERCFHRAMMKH

Structure (SMILES) | times less potent than 24 in binding to BRD4 BD1 [1] | Cmax [2] | solubility ([3]; pH 3, aqueous buffer) | solubility ([3]; pH 11, aqueous buffer) | selectivity for BET bromodomains over CREBBP [4] | selectivity for BET bromodomains over CRCR2 [5] | selectivity for BET bromodomains over EP300 [6] | binding affinity to 23 other non-BET bromodomain containing proteins [7] | inhibition against other 371 kinases [8] | other signs of toxicity [9] | weight loss [9]
COc1cc2c(cc1-c1c(C)noc1C)[nH]c1nc(C)nc(Nc3c(C)c(C4CC4)nn3C)c12 [Compound 37, N-(3-Cyclopropyl-1,4-dimethyl-1H-pyrazol-5-yl)-7-(3,5-dimethylisoxazol-4-yl)-6-methoxy-2-methyl-9H-pyrimido[4,5-b]indol-4-amine] | > 5 times |  |  |  |  |  |  |  |  |  | 
COc1cc2c(cc1-c1c(C)noc1C)[nH]c1nc(C)nc(Nc3cc(C4CC4)nn3C)c12 [Compound 28, N-(3-Cyclopropyl-1-methyl-1H-pyrazol-5-yl)-7-(3,5-dimethylisoxazol-4-yl)-6-methoxy-2-methyl-9H-pyrimido[4,5-b]indol-4-amine] |  | 6.4 µM | 19.5 ± 5.5 µM (≈ 8.65 µg/mL) | 14 ± 0.5 µM (≈ 6.21 µg/mL) | > 20 fold | > 50 fold | > 50 fold | no appreciable binding affinity | no appreciable inhibition | does not cause other signs of toxicity | no more than 5%
